Data: ChEMBL document CHEMBL1126625, “7-Azetidinylquinolones as antibacterial agents. Synthesis and structure-activity relationships” (J Med Chem, 1993)
Values after ≈ are worked out from the molar mass of the structure shown.

Key:
Enterococcus faecalis = assay: Minimum inhibitory concentration (MIC) preventing growth of Streptococcus faecalis ATCC 10541; assay type: functional
Enterobacter cloacae = assay: Minimum inhibitory concentration (MIC)preventing growth of Enterobacter cloacae; assay type: functional
Klebsiella pneumoniae = assay: Minimum inhibitory concentration (MIC)preventing growth of Klebsiella pneumoniae; assay type: functional
Bacillus subtilis = assay: Minimum inhibitory concentration (MIC) preventing growth of Bacillus subtilis; assay type: functional
Bacillus cereus = assay: Minimum inhibitory concentration (MIC) preventing growth of Bacillus cereus; assay type: functional
[1] = tested on: Staphylococcus epidermidis; assay: Minimum inhibitory concentration (MIC) preventing growth of Staphylococcus epidermidis; assay type: functional
Escherichia coli [2] = assay: Minimum inhibitory concentration (MIC)preventing growth of Escherichia coli; assay type: functional
Proteus vulgaris = assay: Minimum inhibitory concentration (MIC) preventing growth of Proteus vulgaris; assay type: functional
Mus musculus = assay: Blood level after oral administration in mice (50 mg/kg) was determined (area under the concentration-time curve recorded at 0.5, 1, 2, and 4 hour after dosing); assay type: ADME, organism-based; parameters: dose 50 mg/kg, time < 4 hr, route oral; conditions: in vivo
Summary of the method: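 Single oral dose of 50 mg/kg to mice. Blood taken from groups of six mice at 0.5, 1, 2 and 4 h after dosing. Serum levels measured by disk agar diffusion bioassay with Bacillus subtilis ATCC 6633 on Seed Agar, plates incubated 18 h at 37 °C, giving total activity in serum. AUC 0-4 h expressed as μg/mL […].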

Pseudomonas aeruginosa [3] = assay: Minimum inhibitory concentration (MIC)preventing growth of Pseudomonas aeruginosa; assay type: functional
Staphylococcus aureus [4] = assay: Minimum inhibitory concentration (MIC) preventing growth of […]; assay type: functional
Morganella morganii = assay: Minimum inhibitory concentration (MIC) preventing growth of Morganella morganii; assay type: functional
Escherichia coli [5] = assay: Efficacy on systemic infections after oral administration in mice was determined against Escherichia coli HM-42; assay type: functional
Summary of the method: (§1)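 Mouse protection test using 4 groups of 10 mice. Mice were infected intraperitoneally with a bacterial suspension slightly above LD100. A single oral dose was given immediately after infection, with four doses, one per group, chosen from in vitro activity. Survival was scored after one week, and ED50 (total mg/kg protecting 50% of mice) was interpolated from group survival rates.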

Staphylococcus aureus [6] = assay: Efficacy on systemic infections after oral administration in mice was determined against […] HS-93; assay type: functional; summary of the method: as §1
Pseudomonas aeruginosa [7] = assay: Efficacy on systemic infections after oral administration in mice was determined against Pseudomonas aeruginosa HS-116; assay type: functional; summary of the method: as §1

MIC (Enterococcus faecalis) [µg/mL] | MIC (Enterobacter cloacae) [µg/mL] | MIC (Klebsiella pneumoniae) [µg/mL] | MIC (Bacillus subtilis) [µg/mL] | MIC (Bacillus cereus) [µg/mL] | MIC [1] [µg/mL] | MIC (Escherichia coli [2]) [µg/mL] | MIC (Proteus vulgaris) [µg/mL] | AUC (Mus musculus) [ng·h/mL] | MIC (Pseudomonas aeruginosa [3]) [µg/mL] | MIC (Staphylococcus aureus [4]) [µg/mL] | MIC (Morganella morganii) [µg/mL] | Compound | ED50 (Escherichia coli [5]) [mg/kg] | ED50 (Staphylococcus aureus [6]) [mg/kg] | ED50 (Pseudomonas aeruginosa [7]) [mg/kg]
1 (≈ 2.65 µM) | 0.12 (≈ 0.318 µM) | 0.25 (≈ 0.662 µM) | 0.06 (≈ 0.159 µM) | 0.25 (≈ 0.662 µM) | 0.25 (≈ 0.662 µM) | 0.12 (≈ 0.318 µM) | 0.5 (≈ 1.32 µM) |  | 2 (≈ 5.3 µM) | 0.25 (≈ 0.662 µM) | 0.25 (≈ 0.662 µM) | CN(C)C1(C)CN(c2c(F)cc3c(=O)c(C(=O)O)cn(C4CC4)c3c2F)C1 | 1.4 | 7.4 | 70.2
0.12 (≈ 0.344 µM) | 0.25 (≈ 0.716 µM) | 0.25 (≈ 0.716 µM) | 0.06 (≈ 0.172 µM) | 0.12 (≈ 0.344 µM) | 0.12 (≈ 0.344 µM) | 0.25 (≈ 0.716 µM) | 1 (≈ 2.86 µM) | 1700 | 2 (≈ 5.73 µM) | 0.12 (≈ 0.344 µM) | 0.25 (≈ 0.716 µM) | NCC1CN(c2c(F)cc3c(=O)c(C(=O)O)cn(C4CC4)c3c2F)C1 |  |  | 
2 (≈ 5.93 µM) | 0.12 (≈ 0.356 µM) | 0.015 (≈ 0.0445 µM) | 0.12 (≈ 0.356 µM) | 0.5 (≈ 1.48 µM) | 0.5 (≈ 1.48 µM) | 0.12 (≈ 0.356 µM) | 1 (≈ 2.96 µM) |  | 2 (≈ 5.93 µM) | 0.5 (≈ 1.48 µM) | 0.12 (≈ 0.356 µM) | CCn1cc(C(=O)O)c(=O)c2cc(F)c(N3CC(C)(N)C3)c(F)c21 | 4.1 | 8.2 | 57.3
2 (≈ 5.56 µM) | 0.25 (≈ 0.696 µM) | 0.25 (≈ 0.696 µM) | 0.06 (≈ 0.167 µM) | 0.25 (≈ 0.696 µM) | 0.25 (≈ 0.696 µM) | 0.25 (≈ 0.696 µM) | 0.5 (≈ 1.39 µM) |  | 4 (≈ 11.1 µM) | 0.25 (≈ 0.696 µM) | 0.25 (≈ 0.696 µM) | CN(C)C1(C)CN(c2cc3c(cc2F)c(=O)c(C(=O)O)cn3C2CC2)C1 | 2.7 | 16.1 | 296
0.25 (≈ 0.686 µM) | 0.015 (≈ 0.0412 µM) | 0.015 (≈ 0.0412 µM) | 0.015 (≈ 0.0412 µM) | 0.06 (≈ 0.165 µM) | 0.06 (≈ 0.165 µM) | 0.015 (≈ 0.0412 µM) | 0.12 (≈ 0.329 µM) |  | 0.5 (≈ 1.37 µM) | 0.06 (≈ 0.165 µM) | 0.015 (≈ 0.0412 µM) | CC1(N)CN(c2c(F)c(N)c3c(=O)c(C(=O)O)cn(C4CC4)c3c2F)C1 | 3.3 | 7.2 | 71

The next lines start with the compound.

Compound | MIC (Enterococcus faecalis) [µg/mL] | MIC (Enterobacter cloacae) [µg/mL] | MIC (Klebsiella pneumoniae) [µg/mL] | MIC (Bacillus subtilis) [µg/mL] | MIC (Bacillus cereus) [µg/mL] | MIC [1] [µg/mL] | MIC (Escherichia coli [2]) [µg/mL] | MIC (Proteus vulgaris) [µg/mL] | AUC (Mus musculus) [ng·h/mL] | MIC (Pseudomonas aeruginosa [3]) [µg/mL] | MIC (Staphylococcus aureus [4]) [µg/mL] | MIC (Morganella morganii) [µg/mL] | ED50 (Escherichia coli [5]) [mg/kg] | ED50 (Staphylococcus aureus [6]) [mg/kg] | ED50 (Pseudomonas aeruginosa [7]) [mg/kg]
CCNC1CN(c2cc3c(cc2F)c(=O)c(C(=O)O)cn3C2CC2)C1 | 2 (≈ 5.79 µM) | 0.06 (≈ 0.174 µM) | 0.06 (≈ 0.174 µM) | 0.06 (≈ 0.174 µM) | 0.25 (≈ 0.724 µM) | 0.25 (≈ 0.724 µM) | 0.06 (≈ 0.174 µM) | 0.25 (≈ 0.724 µM) | 18100 | 2 (≈ 5.79 µM) | 0.25 (≈ 0.724 µM) | 0.5 (≈ 1.45 µM) |  |  | 
CC1(N)CN(c2c(F)cc3c(=O)c(C(=O)O)cn(-c4ccc(F)cc4)c3c2Cl)C1 | 0.25 (≈ 0.596 µM) | 0.06 (≈ 0.143 µM) | 0.03 (≈ 0.0715 µM) | 0.015 (≈ 0.0357 µM) | 0.06 (≈ 0.143 µM) | 0.06 (≈ 0.143 µM) | 0.03 (≈ 0.0715 µM) | 0.12 (≈ 0.286 µM) |  | 0.5 (≈ 1.19 µM) | 0.06 (≈ 0.143 µM) | 0.12 (≈ 0.286 µM) | 0.4 | 1.1 | 54.9
CC1(N)CN(c2c(F)cc3c(=O)c(C(=O)O)cn(-c4ccc(F)cc4)c3c2F)C1 | 2 (≈ 4.96 µM) | 0.25 (≈ 0.62 µM) | 0.015 (≈ 0.0372 µM) | 0.12 (≈ 0.298 µM) | 0.12 (≈ 0.298 µM) | 0.12 (≈ 0.298 µM) | 0.25 (≈ 0.62 µM) | 1 (≈ 2.48 µM) |  | 2 (≈ 4.96 µM) | 0.12 (≈ 0.298 µM) | 0.25 (≈ 0.62 µM) | 3.2 | 10.9 | 159
CCNCC1CN(c2cc3c(cc2F)c(=O)c(C(=O)O)cn3C2CC2)C1 | 4 (≈ 11.1 µM) | 0.12 (≈ 0.334 µM) | 0.06 (≈ 0.167 µM) | 0.06 (≈ 0.167 µM) | 0.5 (≈ 1.39 µM) | 1 (≈ 2.78 µM) | 0.25 (≈ 0.696 µM) | 1 (≈ 2.78 µM) | 0 | 4 (≈ 11.1 µM) | 0.5 (≈ 1.39 µM) | 0.5 (≈ 1.39 µM) |  |  | 
NCC1CN(c2cc3c(cc2F)c(=O)c(C(=O)O)cn3C2CC2)C1 | 0.5 (≈ 1.51 µM) | 0.25 (≈ 0.754 µM) | 0.12 (≈ 0.362 µM) | 0.12 (≈ 0.362 µM) | 0.25 (≈ 0.754 µM) | 0.25 (≈ 0.754 µM) | 0.12 (≈ 0.362 µM) | 1 (≈ 3.02 µM) | 0 | 1 (≈ 3.02 µM) | 0.5 (≈ 1.51 µM) | 0.12 (≈ 0.362 µM) |  |  | 
